{"source": "ChEMBL document CHEMBL1122186", "about": "“Synthesis and spasmolytic activities of 2-(1,2-benzisoxazol-3-yl)-3-[[omega-(dialkylamino)alkoxy]phenyl]acrylonitriles” (1982)", "assay_type_in_all_cases": "functional", "key": {"[1]": {"species": "Mus musculus"}, "[2]": {"species": "Cavia porcellus", "assay": "(§1) Inhibitory effect on the response of isolated ileum to acetylcholine (anti-ACh activity) in guinea pig was determined", "summary_of_the_method": "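Ileum contraction to acetylcholine (1.1 × 10^-4 mM), with compound added 2 min before the agonist. Three concentrations per compound, percent inhibition averaged over four experiments. ID50 is derived graphically.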"}, "[3]": {"system": "Mus musculus", "assay": "Percent inhibition of the charcoal meal transfer in mice(100 mg/kg) was determined", "summary_of_the_method": "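Male ddN mice (20–25 g) are fasted 18 h and dosed orally. Charcoal meal (5% charcoal in 10% tragacanth) is given orally 20 min later, and mice are killed after 30 min. Charcoal travel is expressed as % of small-intestine length (pylorus to caecum). The group mean (n=7) is compared with the vehicle group (n=7) as percent change.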"}, "[4]": {"species": "Cavia porcellus", "assay": "as §1", "summary_of_the_method": "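Isolated ileum contracted with acetylcholine (1.1 × 10^-4 mM). Test compound added 2 min before the agonist. Each compound was tested at three concentrations, with percent inhibition of the contraction as the mean of four experiments. ID50, the concentration giving 50% inhibition, was read off by the usual graphic method.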", "remark": "listed apart in the source"}}, "data": [{"smiles": "CN(C)CCCOc1ccccc1/C=C(\\C#N)c1noc2ccccc12.Cl", "values": [{"measurement": "Inhibition", "setting": "[1]", "result": 9, "unit": "%"}]}, {"smiles": "COc1ccc2onc(/C(C#N)=C/c3ccccc3OCCN3CCCCC3)c2c1.Cl.O", "values": [{"measurement": "ID50", "setting": "[2]", "result": 25, "unit": "µM"}, {"measurement": "Inhibition", "setting": "[3]", "result": 51, "unit": "%"}]}, {"smiles": "CCN(CC)CCOc1ccccc1/C=C(\\C#N)c1noc2ccc(O)cc12.Cl", "values": [{"measurement": "Inhibition", "setting": "[1]", "result": 14, "unit": "%"}]}, {"smiles": "Cl.N#C/C(=C\\c1ccccc1OCCN1CCCC1)c1noc2ccccc12", "values": [{"measurement": "Inhibition", "setting": "[1]", "result": 22, "unit": "%"}]}, {"smiles": "Cl.N#C/C(=C\\c1ccc(OCCCN2CCCCC2)cc1)c1noc2ccccc12.O", "values": [{"measurement": "Inhibition", "setting": "[1]", "result": 19, "unit": "%"}]}, {"smiles": "CCN(CC)CCOc1ccccc1/C=C(\\C#N)c1noc2ccccc12.Cl", "values": [{"measurement": "Inhibition", "setting": "[1]", "result": 20, "unit": "%"}]}, {"smiles": "Cl.N#C/C(=C\\c1ccccc1OCCN1CCCCC1)c1noc2ccccc12.O", "values": [{"measurement": "ID50", "setting": "[2]", "result": 8.7, "unit": "µM"}, {"measurement": "Inhibition", "setting": "[1]", "result": 45, "unit": "%"}]}, {"smiles": "Cl.N#C/C(=C\\c1ccccc1OCCN1CCOCC1)c1noc2ccc(Cl)cc12.O", "values": [{"measurement": "Inhibition", "setting": "[1]", "result": 11, "unit": "%"}]}, {"smiles": "Cl.N#C/C(=C\\c1cccc(OCCN2CCOCC2)c1)c1noc2ccccc12", "values": [{"measurement": "Inhibition", "setting": "[1]", "result": 32, "unit": "%"}]}, {"smiles": "CN1[C@@H]2CC[C@H]1C[C@@H](OC(=O)C(CO)c1ccccc1)C2.O=S(=O)(O)O", "note": "(stereo not given in full) [ATROPINE SULFATE]", "values": [{"measurement": "ID50", "setting": "[2]", "result": 0.0072, "unit": "µM"}, {"measurement": "Inhibition", "setting": "[1]", "result": 27, "unit": "%"}]}, {"smiles": "Cl.N#C/C(=C\\c1ccccc1OCCN1CCCCC1)c1noc2ccc(O)cc12", "values": [{"measurement": "Inhibition", "setting": "[1]", "result": 39, "unit": "%"}]}, {"smiles": "Cl.N#C/C(=C\\c1ccccc1OCCN1CCCCC1)c1noc2ccc(Cl)cc12.O", "values": [{"measurement": "Inhibition", "setting": "[1]", "result": 37, "unit": "%"}]}, {"smiles": "Cl.N#C/C(=C\\c1ccccc1OCCN1CCCC1)c1noc2ccc(Cl)cc12", "values": [{"measurement": "Inhibition", "setting": "[1]", "result": 19, "unit": "%"}]}, {"smiles": "CCCC[N+]1(C)[C@@H]2C[C@@H](OC(=O)[C@H](CO)c3ccccc3)C[C@H]1[C@@H]1O[C@@H]12.[Br-]", "note": "(stereo not given in full) [BUTYLSCOPOLAMINE BROMIDE]", "values": [{"measurement": "ID50", "setting": "[2]", "result": 0.075, "unit": "µM"}, {"measurement": "Inhibition", "setting": "[1]", "result": 19, "unit": "%"}]}, {"smiles": "Cl.N#C/C(=C\\c1ccccc1OCCN1CCOCC1)c1noc2ccccc12.O", "values": [{"measurement": "ID50", "setting": "[2]", "result": 22, "unit": "µM"}, {"measurement": "Inhibition", "setting": "[1]", "result": 55, "unit": "%"}]}, {"smiles": "COc1ccc(Cc2nccc3cc(OC)c(OC)cc23)cc1OC.Cl", "note": "[PAPAVERINE HYDROCHLORIDE]", "values": [{"measurement": "Inhibition", "setting": "[1]", "result": 1, "unit": "%"}]}, {"smiles": "COc1ccc2onc(/C(C#N)=C/c3ccccc3OCCN3CCCC3)c2c1.Cl.O", "values": [{"measurement": "Inhibition", "setting": "[1]", "result": 33, "unit": "%"}]}, {"smiles": "CN1CC[C@]23c4c5ccc(O)c4O[C@H]2[C@@H](O)C=C[C@H]3[C@H]1C5.Cl", "note": "[MORPHINE HYDROCHLORIDE]", "values": [{"measurement": "ID50", "setting": "[4]", "result": 5.3, "unit": "µM"}, {"measurement": "Inhibition", "setting": "[1]", "result": 64, "unit": "%"}]}, {"smiles": "Br.N#C/C(=C\\c1ccccc1OCCN1CCCCCC1)c1noc2ccccc12", "values": [{"measurement": "Inhibition", "setting": "[1]", "result": 27, "unit": "%"}]}, {"smiles": "COc1ccc2onc(/C(C#N)=C/c3ccccc3OCCN3CCOCC3)c2c1.Cl", "values": [{"measurement": "ID50", "setting": "[2]", "result": 32, "unit": "µM"}, {"measurement": "Inhibition", "setting": "[1]", "result": 48, "unit": "%"}]}, {"smiles": "CN(C)CCOc1ccccc1/C=C(\\C#N)c1noc2ccc(Cl)cc12.Cl", "values": [{"measurement": "Inhibition", "setting": "[1]", "result": 11, "unit": "%"}]}, {"smiles": "Cl.N#C/C(=C\\c1ccccc1OCCCCN1CCOCC1)c1noc2ccccc12", "values": [{"measurement": "Inhibition", "setting": "[1]", "result": 22, "unit": "%"}]}, {"smiles": "Cl.N#C/C(=C\\c1ccccc1OCCCN1CCOCC1)c1noc2ccccc12", "values": [{"measurement": "Inhibition", "setting": "[1]", "result": 46, "unit": "%"}]}, {"smiles": "Cl.N#C/C(=C\\c1ccccc1OCCCN1CCCCCC1)c1noc2ccccc12", "values": [{"measurement": "Inhibition", "setting": "[1]", "result": 21, "unit": "%"}]}, {"smiles": "Cl.N#C/C(=C\\c1ccccc1OCCN1CCOCC1)c1noc2ccc(O)cc12", "values": [{"measurement": "Inhibition", "setting": "[1]", "result": 4, "unit": "%"}]}, {"smiles": "CN(C)CCOc1ccccc1/C=C(\\C#N)c1noc2ccccc12.Cl.O", "values": [{"measurement": "ID50", "setting": "[2]", "result": 16, "unit": "µM"}, {"measurement": "Inhibition", "setting": "[1]", "result": 37, "unit": "%"}]}, {"smiles": "C[N+]1(CCOc2ccccc2/C=C(\\C#N)c2noc3ccccc23)CCOCC1.[I-]", "values": [{"measurement": "Inhibition", "setting": "[1]", "result": 12, "unit": "%"}]}]}
